Screens: PubChem BioAssay, Broad Institute
Compounds with a hit are over-represented: about 0.19% of the library has one in this group of screens.
IDH1 mut inh – IDH1 R132H (human) inhibition; O75874; inhibition, % at 10 µM; 70,000 compounds, 0.18% hits; IDH1 R132H reductase, diaphorase/resazurin fluorescence, 60 min; in the data active = inhibition above about 34%
GASC1 inh – blocks human GASC-1 (KDM4C) demethylase activity | inhibition, % at 12.5 µM | Q9H3R0 | AID 720574 | GST-KDM4C 2-372, H3K9me3 peptide, LANCE TR-FRET | 96,000 compounds, 0.15% hits;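 active = mean replicate inhibition above about 25%, with at least 55% of replicates also reaching it, limit read from the data, passing the limit was not always enough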
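Test system – GST-tagged GASC-1 (JMJD2C) catalytic fragment, aa 2-372 · Medium – HEPES buffer, pH 7.5, plus ascorbate · Reagent – H3K9me3 peptide with Fe(II)/2OG · Compound – one test concentration per compound · Timing – 30 min reaction, 60 min detection, RT · Technique – TR-FRET with Eu antibody and ULight streptavidin, EDTA stop · Read-out basis – inhibition from TR-FRET ratio decrease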
Hits are given with their value; - = inactive; . = not tested or not shown; ! = repeats disagree.

SMILES | IDH1 mut inh | GASC1 inh
O=C1c2ccccc2CN1CCNS(=O)(=O)c1ccc2oc3ccccc3c2c1 | - | .
COc1ccc(CCNC(=S)n2cc(C)cn2)cc1OC | - | .
Cc1ccc(S(=O)(=O)N2[C@@H]3CNC[C@H]2C3c2ccc(-c3cccc(C#N)c3)cc2)cc1 (stereo partly drawn) | . | -
CCc1cccc(-n2c(-c3ccco3)nc3c(cnn3-c3ccccc3Cl)c2=O)c1 | 46 | .
CC(/C=C/C(=O)NO)=C\c1ccccc1OC[C@@H]1[C@H]2C[C@H]3c4[nH]c5ccccc5c4CCN3C[C@@H]2CC[C@@H]1O | 74 | .
COC(=O)[C@H]1[C@H]2C[C@H]3c4[nH]c5ccccc5c4CCN3C[C@H]2CC[C@@H]1O | - | .
N#Cc1cccc(-c2ccc(C3[C@H]4CNC[C@@H]3N4S(=O)(=O)c3ccc(F)cc3)cc2)c1 (stereo partly drawn) | . | 35!
C[C@H](NC(=O)C[C@H]1C[C@H]2c3cc(NC(=O)NC4CCCCC4)ccc3O[C@H]2[C@@H](CO)O1)c1ccccc1 | - | -
O=C(O)C1C2C=CC(C2)C1C(=O)N1CCc2c([nH]c3ccccc23)C1C(F)(F)F (stereo not drawn) | - | .
C[C@H](NC(=O)C[C@@H]1C[C@H]2c3cc(NC(=O)NC4CCCCC4)ccc3O[C@H]2[C@@H](CO)O1)c1ccccc1 | - | 32
CCN(CC(=O)Nc1ccc(I)cc1)S(=O)(=O)c1ccc2ccccc2c1 | - | .
